Screening data (PubChem BioAssay)
A1 apoptosis 2: blocks A1, raising caspase activity | AID 2465 | 24,000 tested, under 10 active | MEF A1-2A-BIM cells, caspase-Glo luminescence, 3 h; percent of clofoctol response, DMSO zero | caspase activation, % (concentration not given with the values); in the data active = caspase activation above about 5.9%
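Material: mouse embryonic fibroblasts co-expressing A1 and BIM (A1-2A-BIM), primed for A1 dependence / Quantity: 2500 cells/well / Buffer or medium: RPMI-1640 growth medium with 10% FBS / Doses: 50 nL compound per well, pinned / Schedule: 3 h compound exposure at 37 °C / Signal: Caspase-Glo luminescence (DEVD substrate) / Measure: Caspase-3/7 activation, seen as rise in luminescence signal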
T cruzi HTS: blocks T. cruzi growth inside host cells; intracellular Trypanosoma cruzi in host cells, plate reader; activity score (inhibition), % at 5.01 µM; 22,000 compounds, 4.9% hits; AID 651903; in the data active = activity score above about 55%;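 also: parasites and compound incubated about four days before reading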
INS-1E rescue: rescue of cytokine-induced death in INS-1E beta cells; 20,000 compounds, 0.1% hits; protection from cytokine-induced ATP loss, % at 10 µM; AID 488910; INS-1E cytokine-induced death, ATP luminescence, 48 h; normalised: neutral wells 0, positive control 100;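 active = mean replicate protection from cytokine-induced ATP loss at least 50% and at least 75% of replicates each reaching 50%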
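Assay system – rat INS-1E insulinoma cell line · Quantity – 8000 cells per well · Buffer or medium – RPMI without phenol red, 5% FBS · Schedule – 48 h co-treatment, 10 min post-lysis read · Technique – luminescent ATP assay (CellTiter-Glo)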
A number is an active result; 0 = inactive; ? = inconclusive; - = no result given. This is one part of a sample in which hits are shown more often than they occur.

SMILES | A1 apoptosis 2 | T cruzi HTS | INS-1E rescue
Cc1ccc(S(=O)(=O)Nc2ccc3c(c2)CC(=O)N([C@H](C)CO)C[C@@H](C)[C@@H](CN(C)Cc2ccc(C(=O)Nc4ccccc4N)cc2)O3)cc1 | 0 | 60 | 0
C[C@@H]1CN([C@@H](C)CO)C(=O)Cc2cc(NC(=O)c3ccncc3)ccc2O[C@@H]1CN(C)Cc1ccc(C(=O)Nc2ccccc2N)cc1 | 0 | 0 | 0
COc1ccc([C@H]2C[C@H]3C(I)=CC2C(=O)[C@]32CO2)cc1OC | 0 | - | -
C[C@H]1CN([C@@H](C)CO)C(=O)c2cccc(NC(=O)c3nc4ccccc4s3)c2O[C@H]1CN(C)Cc1ccc2c(c1)OCO2 | - | 57 | 0
C[C@@H]1CN([C@@H](C)CO)C(=O)c2cccc(NC(=O)CCCCCC(=O)Nc3ccccc3N)c2O[C@H]1CN(C)Cc1ccc(-c2ccccc2)cc1 | 0 | - | -
Cc1noc(C)c1S(=O)(=O)N(C)C[C@@H]1OCCCC[C@H](C)Oc2ccc(NS(=O)(=O)c3ccc(Cl)cc3)cc2C(=O)N([C@@H](C)CO)C[C@H]1C | 0 | - | -
C[C@@H]1CN([C@H](C)CO)C(=O)c2cccc(NS(=O)(=O)c3ccc(Cl)cc3)c2O[C@H]1CN(C)Cc1ccc(-c2ccccc2)cc1 | - | 0 | 0
O=C(O)CCCCCCC(=O)N/N=C/c1ccco1 | 0 | 0 | 0
C[C@@H]1CN([C@H](C)CO)C(=O)c2cccc(NC(=O)Nc3ccc(C(F)(F)F)cc3)c2O[C@@H]1CN(C)Cc1ccc2c(c1)OCO2 | 0 | ? | 0
Cc1ccc(S(=O)(=O)Nc2ccc3c(c2)C(=O)N([C@@H](C)CO)C[C@H](C)[C@H](CN(C)Cc2ccc(Cl)c(Cl)c2)O3)cc1 | 0 | 14.4 | -
C[C@@H]1CN([C@H](C)CO)C(=O)c2cccc(NC(=O)Nc3ccc(C(F)(F)F)cc3)c2O[C@H]1CN(C)Cc1ccc2c(c1)OCO2 | 0 | 80 | 0
COc1ccc(NC(=O)Nc2ccc3c(c2)C(=O)N([C@H](C)CO)C[C@H](C)[C@@H](CN(C)CC2CCCCC2)OCCCC[C@@H](C)O3)cc1 | - | 76 | 0
C[C@H]1CN([C@@H](C)CO)C(=O)c2cccc(NC(=O)Nc3ccc(F)cc3)c2O[C@@H]1CN(C)C(=O)Nc1ccc(C(F)(F)F)cc1 | 0 | 0 | 0
C[C@H](CO)N1C[C@H](C)[C@H](CN(C)S(=O)(=O)c2cccs2)Oc2ccc(NC(=O)CCC(F)(F)F)cc2C1=O | - | 0 | -
Cc1noc(C)c1S(=O)(=O)Nc1ccc2c(c1)CC(=O)N([C@H](C)CO)C[C@@H](C)[C@@H](CN(C)Cc1ccc(Oc3ccccc3)cc1)O2 | 0 | 67 | 0
O=C(NO)c1ccc(C(=O)N/N=C/c2ccccc2O)cc1 | 0 | 0 | 0
C[C@@H]1CN([C@@H](C)CO)C(=O)c2cccc(NC(=O)CCCCCC(=O)Nc3ccccc3N)c2O[C@@H]1CN(C)Cc1ccc(Oc2ccccc2)cc1 | - | 59.0 | 0
C[C@H](CO)N1C[C@H](C)[C@@H](CN(C)C(=O)Nc2ccc(C(F)(F)F)cc2)Oc2c(NC(=O)Nc3ccc(C(F)(F)F)cc3)cccc2C1=O | 0 | 78 | 0
C[C@H]1CN([C@@H](C)CO)C(=O)c2cccc(NC(=O)Nc3ccc(C(F)(F)F)cc3)c2O[C@@H]1CN(C)Cc1ccc2c(c1)OCO2 | - | 0 | 0
O=C(CCCCCCC(=O)Nc1ccccc1O)N/N=C/c1ccc(Br)s1 | 0 | 0 | 0
C[C@@H]1CN([C@H](C)CO)C(=O)c2cccc(NC(=O)Nc3ccc(C(F)(F)F)cc3)c2O[C@H]1CN(C)C(=O)Nc1ccc(C(F)(F)F)cc1 | 0 | 75 | 0
O=C(NO)c1cccc(C(=O)N/N=C/c2cccc(Br)c2)c1 | 0 | 0 | 0
O=C(N/N=C/c1ccccc1)c1ccccc1O | 0 | 0 | 0
C[C@@H]1CN([C@H](C)CO)C(=O)Cc2cc(NS(=O)(=O)c3ccc(Cl)cc3)ccc2O[C@@H]1CN(C)Cc1ccc(Oc2ccccc2)cc1 | - | 61 | 0
C[C@@H]1CN([C@H](C)CO)C(=O)c2cccc(NC(=O)c3ccncc3)c2O[C@H]1CN(C)Cc1ccc(-c2ccccc2)cc1 | - | 83.8 | 0
SMILES | A1 apoptosis 2 | T cruzi HTS | INS-1E rescue
C[C@H](CO)N1C[C@H](C)[C@H](CN(C)C)Oc2ccc(NC(=O)CCN3CCOCC3)cc2C1=O | 0 | 0 | -
COC(=O)CCCCCCC(=O)N/N=C/c1ccc(OC)c(Br)c1 | 0 | 0 | 0
C[C@@H]1CN([C@H](C)CO)C(=O)Cc2cc(NC(=O)c3ccncc3)ccc2O[C@H]1CN(C)Cc1ccc(C(F)(F)F)cc1 | 0 | 0 | 0
C[C@H]1CN([C@@H](C)CO)C(=O)CCCn2nncc2CO[C@@H]1CN(C)Cc1ccc(C(F)(F)F)cc1 | 0 | 0 | -
C[C@H]1CCCCO[C@@H](CN(C)C(=O)Cc2ccccc2)[C@@H](C)CN([C@@H](C)CO)C(=O)c2cc(NC(=O)c3ccncc3)ccc2O1 | 0 | - | -
C[C@H]1CN([C@@H](C)CO)C(=O)Cc2cc(N(C)C)ccc2O[C@H]1CN(C)Cc1ccc(C(=O)Nc2ccccc2N)cc1 | - | 62 | 0
COc1ccc(CN(C)C[C@@H]2Oc3ccc(NS(=O)(=O)c4ccc(Cl)cc4)cc3CC(=O)N([C@H](C)CO)C[C@@H]2C)cc1 | 0 | 0 | 0
C[C@H]1CN([C@@H](C)CO)C(=O)c2cccc(NC(=O)Nc3ccc4c(c3)OCO4)c2O[C@H]1CN(C)Cc1ccc2c(c1)OCO2 | - | 0 | 0
C[C@@H]1CN([C@H](C)CO)C(=O)c2cccc(NC(=O)Nc3cccc4ccccc34)c2O[C@@H]1CN(C)Cc1ccc(-c2ccccc2)cc1 | - | 61.3 | 0
C[C@H]1CN([C@@H](C)CO)C(=O)c2cccc(NC(=O)c3nc4ccccc4s3)c2O[C@H]1CN(C)Cc1ccc(Cl)c(Cl)c1 | - | ? | 0
COC(=O)CCCCCCC(=O)N/N=C/c1ccccc1C | - | 0 | 0
O=C(CCCCCCC(=O)Nc1ccccc1O)N/N=C/c1ccc(C(=O)O)cc1 | - | 0 | 0
COc1cccc(S(=O)(=O)N(C)C[C@@H]2Oc3ncc(-c4ccccc4)cc3C(=O)N([C@H](C)CO)C[C@@H]2C)c1 | - | 0 | 0
NC(=O)COc1ccc(/C=N/NC(=O)c2ccccc2O)cc1 | 0 | 0 | 0
COC(=O)CCCCCCC(=O)N/N=C/c1cc(OC)c(OC)cc1[N+](=O)[O-] | 0 | 0 | 0
C[C@H](CO)N1C[C@H](C)[C@H](CN(C)S(=O)(=O)c2ccc(C#N)cc2)Oc2ncc(C#Cc3ccccc3)cc2C1=O | 0 | 0 | -
